pIC50: −log10 of the molar value.

What is called pIC50 is the IC50 on a negative log10 scale, so that one unit is a factor of ten. Lower therefore signals a large IC50.

One experiment concerns the target IMPDH1(595)-Y12A (Homo sapiens, UniProt P20839, Y12A). Description: IMPDH1 activity assay, GTP inhibition. It is filed as biochemical. The method, boiled down:
(§1)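 Enzyme at 1 µM in pH 7.0 HEPES/KCl/DTT activity buffer, preincubated 30 min at 20°C with 1 mM ATP, 1 mM IMP, 1 mM MgCl2 and graded GTP. Reaction started with 300 µM NAD+. NADH followed at 340 nm (25°C, per minute, 15 min) against a standard curve. Specific activity from the 2–7 min slope; three measurements per point. IC50 and Hill coefficient from a least-squares four-parameter fit, 90% confidence intervals.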

For another experiment, the target named is IMPDH1(595)-Y12A-S477D (Homo sapiens, UniProt P20839, S477D/Y12A). The experiment can be described thus: IMPDH1 activity assay, GTP inhibition. It counts as biochemical. In a few lines: as §1
Sequence of IMPDH1(595)-Y12A-S477D (P20839 1-509 Y12A/S477D): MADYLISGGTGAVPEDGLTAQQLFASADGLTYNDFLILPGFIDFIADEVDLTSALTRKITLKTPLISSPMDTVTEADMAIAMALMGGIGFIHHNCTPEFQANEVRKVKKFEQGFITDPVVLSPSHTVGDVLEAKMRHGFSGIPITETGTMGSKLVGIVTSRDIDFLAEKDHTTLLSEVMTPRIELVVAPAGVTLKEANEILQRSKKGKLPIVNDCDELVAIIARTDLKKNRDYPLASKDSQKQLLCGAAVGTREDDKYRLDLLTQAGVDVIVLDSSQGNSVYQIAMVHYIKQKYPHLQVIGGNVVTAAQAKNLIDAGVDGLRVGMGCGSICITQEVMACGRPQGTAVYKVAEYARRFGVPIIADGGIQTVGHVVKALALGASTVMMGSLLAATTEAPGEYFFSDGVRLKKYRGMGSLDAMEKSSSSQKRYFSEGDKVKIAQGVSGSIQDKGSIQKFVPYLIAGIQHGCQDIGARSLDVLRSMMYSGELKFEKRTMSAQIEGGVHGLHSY
For a further experiment, the target named is IMPDH1(595)-S477D (Homo sapiens, UniProt P20839, S477D). The experiment can be described thus: IMPDH1 activity assay, GTP inhibition. It is filed as biochemical. The method, boiled down: (§2)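 Recombinant human retinal-variant enzyme (E. coli BL21(DE3), 6xHis-SUMO tag removed by ULP1, gel filtration). Enzyme diluted ≥100-fold to 1 µM in pH 7.0 HEPES/KCl/DTT buffer. Preincubated 30 min at 20°C with 1 mM ATP, 1 mM IMP, 1 mM MgCl2 and varying GTP. Started with 300 µM NAD+. NADH read at A340, 25°C, each minute for 15 min. Rate from a 2–7 min slope. Triplicate; four-parameter variable-slope fit with 90% CI.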
Sequence of IMPDH1(595)-S477D (P20839 1-509 S477D): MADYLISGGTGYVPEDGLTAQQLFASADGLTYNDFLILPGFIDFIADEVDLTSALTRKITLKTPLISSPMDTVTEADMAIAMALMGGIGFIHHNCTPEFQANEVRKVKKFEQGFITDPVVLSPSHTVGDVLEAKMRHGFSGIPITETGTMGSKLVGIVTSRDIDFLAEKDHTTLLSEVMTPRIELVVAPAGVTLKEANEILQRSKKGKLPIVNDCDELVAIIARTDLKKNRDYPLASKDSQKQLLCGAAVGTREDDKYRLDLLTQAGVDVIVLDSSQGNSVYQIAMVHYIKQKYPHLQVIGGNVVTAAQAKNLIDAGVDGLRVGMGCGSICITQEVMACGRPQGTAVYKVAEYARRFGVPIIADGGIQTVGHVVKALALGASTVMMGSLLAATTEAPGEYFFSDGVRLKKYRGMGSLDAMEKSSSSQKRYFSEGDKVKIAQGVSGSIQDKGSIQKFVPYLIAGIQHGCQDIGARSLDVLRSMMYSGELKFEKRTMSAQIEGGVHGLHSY

Another experiment concerns the target IMPDH1(595)-WT (Homo sapiens, UniProt P20839). The experiment can be described thus: IMPDH1 activity assay, GTP inhibition. It is filed as biochemical. The method, boiled down: as §2
Another experiment addresses IMPDH1(546)-WT (Homo sapiens, UniProt P20839). Description: IMPDH1 activity assay, GTP inhibition. It is filed as biochemical. In a few lines: as §2
In another experiment the target is IMPDH1(546)-Y12A (Homo sapiens, UniProt P20839, Y12A). Description: IMPDH1 activity assay, GTP inhibition. It counts as biochemical. The method, boiled down: as §1
Sequence of IMPDH1(546)-Y12A (P20839 1-509 Y12A): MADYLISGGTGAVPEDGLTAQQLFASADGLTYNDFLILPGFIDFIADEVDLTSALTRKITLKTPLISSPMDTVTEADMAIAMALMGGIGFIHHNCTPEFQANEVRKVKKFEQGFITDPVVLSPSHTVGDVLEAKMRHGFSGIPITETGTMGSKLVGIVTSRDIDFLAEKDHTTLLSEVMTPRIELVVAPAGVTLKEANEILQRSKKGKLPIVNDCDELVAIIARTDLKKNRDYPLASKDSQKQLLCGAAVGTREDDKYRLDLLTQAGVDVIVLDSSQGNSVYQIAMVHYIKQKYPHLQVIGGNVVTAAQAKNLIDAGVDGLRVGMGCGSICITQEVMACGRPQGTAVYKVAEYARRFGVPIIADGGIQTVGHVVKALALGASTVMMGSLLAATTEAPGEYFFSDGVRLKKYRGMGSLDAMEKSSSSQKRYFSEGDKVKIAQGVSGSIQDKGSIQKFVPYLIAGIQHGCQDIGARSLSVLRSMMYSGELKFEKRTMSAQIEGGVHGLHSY
Another experiment has as its target IMPDH1(546)-S477D (Homo sapiens, UniProt P20839, S477D). The experiment can be described thus: IMPDH1 activity assay, GTP inhibition. It is filed as biochemical. The method, boiled down: as §2
A further experiment deals with IMPDH1(546)-Y12A-S477D (Homo sapiens, UniProt P20839, S477D/Y12A). The experiment can be described thus: IMPDH1 activity assay, GTP inhibition. It counts as biochemical. The method, boiled down: as §1
Sequence of IMPDH1(546)-Y12A-S477D (P20839 1-509 Y12A/S477D): as the sequence (P20839 1-509 Y12A/S477D) above
The next experiment relates to HeLa cells. Description: Ribavirin-induced IMPDH filament assembly in cells, immunofluorescence. The following applies: 1 mM ribavirin for 2 h. It is filed as cell-based, human. The method, boiled down:
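HeLa (ATCC CCL-2) in DMEM/10% FBS, 37°C, 5% CO2. Seeded 4×10^4 cells/well on chambered glass slides and transfected next day with 328 ng plasmid (TransIT-HeLaMONSTER). After 48 h, fixed in 4% paraformaldehyde and Triton-permeabilised. Stained with anti-IMPDH2 (endogenous plus transfected), anti-FLAG and DAPI. Imaged by widefield 40×. Two biological replicates, ≥100 cells counted per condition.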

Where [1] appears, read: Hill coefficient of GTP inhibition curve.

Sequence of IMPDH1(595)-WT (P20839 1-558 isoform P20839-3 limits assumed): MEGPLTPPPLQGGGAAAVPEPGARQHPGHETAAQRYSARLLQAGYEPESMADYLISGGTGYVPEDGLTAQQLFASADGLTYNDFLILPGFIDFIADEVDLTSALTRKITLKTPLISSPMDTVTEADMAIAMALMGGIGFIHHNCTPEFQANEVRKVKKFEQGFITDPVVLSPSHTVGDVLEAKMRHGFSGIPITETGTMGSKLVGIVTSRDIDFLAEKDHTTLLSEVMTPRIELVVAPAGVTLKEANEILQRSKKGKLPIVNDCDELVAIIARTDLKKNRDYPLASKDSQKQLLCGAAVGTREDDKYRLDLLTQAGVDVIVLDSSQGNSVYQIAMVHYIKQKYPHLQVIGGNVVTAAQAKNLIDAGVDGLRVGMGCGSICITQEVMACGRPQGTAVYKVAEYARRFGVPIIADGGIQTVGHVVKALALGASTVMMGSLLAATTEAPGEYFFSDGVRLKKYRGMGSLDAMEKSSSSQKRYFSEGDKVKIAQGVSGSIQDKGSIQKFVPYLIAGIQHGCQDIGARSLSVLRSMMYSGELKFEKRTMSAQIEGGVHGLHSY
Sequence of IMPDH1(546)-WT (P20839 1-509 limits assumed): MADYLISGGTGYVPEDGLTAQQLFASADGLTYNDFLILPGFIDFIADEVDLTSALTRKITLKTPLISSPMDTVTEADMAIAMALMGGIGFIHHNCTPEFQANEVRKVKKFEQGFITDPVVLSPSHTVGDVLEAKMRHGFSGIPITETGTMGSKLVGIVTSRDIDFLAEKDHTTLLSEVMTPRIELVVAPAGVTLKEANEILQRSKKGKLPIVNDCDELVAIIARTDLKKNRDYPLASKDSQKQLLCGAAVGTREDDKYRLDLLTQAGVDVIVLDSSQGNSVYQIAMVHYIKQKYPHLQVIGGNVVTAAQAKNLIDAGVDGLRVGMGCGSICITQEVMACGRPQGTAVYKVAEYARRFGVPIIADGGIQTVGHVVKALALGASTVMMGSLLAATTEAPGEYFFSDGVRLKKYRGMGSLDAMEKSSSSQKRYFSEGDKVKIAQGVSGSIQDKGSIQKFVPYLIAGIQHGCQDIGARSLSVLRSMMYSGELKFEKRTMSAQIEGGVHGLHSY
Sequence of IMPDH1(595)-Y12A (P20839 1-509 Y12A): as the sequence (P20839 1-509 Y12A) above
Sequence of IMPDH1(546)-S477D (P20839 1-509 S477D): as the sequence (P20839 1-509 S477D) above

On to `Nc1nc2c(ncn2[C@@H]2O[C@H](COP(=O)(O)OP(=O)(O)OP(=O)(O)O)[C@@H](O)[C@H]2O)c(=O)[nH]1` [GTP, guanosine triphosphate], for which the pIC50 against IMPDH1(595)-Y12A is 3.33; against IMPDH1(595)-Y12A-S477D, 3.33; on IMPDH1(595)-S477D, 3.22; against IMPDH1(595)-WT it was 2.94; on IMPDH1(546)-WT, 3.12; against IMPDH1(546)-Y12A it was 3.27. Further, the pIC50 is 3.31 at IMPDH1(546)-S477D and 3.34 against IMPDH1(546)-Y12A-S477D. Further, the Hill best-fit at IMPDH1(595)-Y12A (setting [1]) is given as 4.5; on IMPDH1(595)-Y12A-S477D (setting [1]), 4.1; on IMPDH1(595)-S477D (setting [1]), 3.7; on IMPDH1(595)-WT (setting [1]), 2.3; at IMPDH1(546)-WT (setting [1]), 4.6; on IMPDH1(546)-Y12A (setting [1]), 4.0. Also, the results for the Hill best-fit on IMPDH1(546)-S477D (setting [1]) and on IMPDH1(546)-Y12A-S477D (setting [1]) were 3.7 and 4.2, respectively.

Turning to `NC(=O)c1ncn([C@@H]2O[C@H](CO)[C@@H](O)[C@H]2O)n1` [ribavirin], the “Percentage of transfected cells containing filaments” value amounted to 100% in the experiment with HeLa cells (cells transfected with FLAG-tagged IMPDH1(546)-S477A), 2% with HeLa cells (cells transfected with FLAG-tagged IMPDH1(546)-S477D) and 2% in the experiment on HeLa cells (cells transfected with FLAG-tagged IMPDH1(595)-S477D).

For the origin of these results see publication PMC10849882 (The Journal of Cell Biology, 2024).
